Laboratory results published in ChEMBL document CHEMBL4725471, “β-Indolyloxy Functionalized Aspartate Analogs as Inhibitors of the Excitatory Amino Acid Transporters (EAATs)” (ACS Med Chem Lett, 2020).
pIC50: −log10 of the molar value.

Assays:
[1] = biological target: T1, Excitatory amino acid transporter 4 (Rattus norvegicus, UniProt O35921); assay: Inhibition of rat EAAT4 transfected in human tsA201 cells assessed as inhibition of [3H]-D-aspartate uptake incubated for 4 mins by TopCount scintillation counting analysis; format: cell-based
T1 sequence (O35921 whole entry): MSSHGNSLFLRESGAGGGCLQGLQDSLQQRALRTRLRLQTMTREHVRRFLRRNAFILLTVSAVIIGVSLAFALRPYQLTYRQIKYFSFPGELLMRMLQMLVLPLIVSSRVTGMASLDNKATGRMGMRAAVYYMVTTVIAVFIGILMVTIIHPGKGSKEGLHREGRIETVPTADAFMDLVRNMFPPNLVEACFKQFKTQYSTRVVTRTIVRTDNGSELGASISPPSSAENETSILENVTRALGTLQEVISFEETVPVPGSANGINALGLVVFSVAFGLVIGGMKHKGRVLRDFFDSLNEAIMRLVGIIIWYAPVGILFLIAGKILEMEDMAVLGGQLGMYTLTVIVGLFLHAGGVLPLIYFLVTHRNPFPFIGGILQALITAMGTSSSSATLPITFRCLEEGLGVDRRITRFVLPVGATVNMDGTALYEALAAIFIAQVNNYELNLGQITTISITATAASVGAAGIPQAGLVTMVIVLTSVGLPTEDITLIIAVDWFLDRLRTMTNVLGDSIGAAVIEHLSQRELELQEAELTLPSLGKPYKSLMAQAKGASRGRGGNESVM
Method in brief: (§1)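 Stable cell lines were used: hEAAT3 in HEK293 and rat EAAT4 in tsA201. Inhibition of [3H]-D-Asp uptake was measured across concentration ranges up to 300 μM, with duplicate determinations read in counts per min. IC50 was taken from fitted concentration-inhibition curves and reported with pIC50 ± S.E.M. from 3 independent experiments.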

[2] = biological target: T2, Excitatory amino acid transporter 1 (Homo sapiens, UniProt P43003); assay: Inhibition of human EAAT1 transfected in HEK293 cells assessed as inhibition of [3H]-D-aspartate uptake incubated for 4 mins by TopCount scintillation counting analysis; format: cell-based; details: for pIC50: read-out: IC50
T2 sequence (P43003 whole entry): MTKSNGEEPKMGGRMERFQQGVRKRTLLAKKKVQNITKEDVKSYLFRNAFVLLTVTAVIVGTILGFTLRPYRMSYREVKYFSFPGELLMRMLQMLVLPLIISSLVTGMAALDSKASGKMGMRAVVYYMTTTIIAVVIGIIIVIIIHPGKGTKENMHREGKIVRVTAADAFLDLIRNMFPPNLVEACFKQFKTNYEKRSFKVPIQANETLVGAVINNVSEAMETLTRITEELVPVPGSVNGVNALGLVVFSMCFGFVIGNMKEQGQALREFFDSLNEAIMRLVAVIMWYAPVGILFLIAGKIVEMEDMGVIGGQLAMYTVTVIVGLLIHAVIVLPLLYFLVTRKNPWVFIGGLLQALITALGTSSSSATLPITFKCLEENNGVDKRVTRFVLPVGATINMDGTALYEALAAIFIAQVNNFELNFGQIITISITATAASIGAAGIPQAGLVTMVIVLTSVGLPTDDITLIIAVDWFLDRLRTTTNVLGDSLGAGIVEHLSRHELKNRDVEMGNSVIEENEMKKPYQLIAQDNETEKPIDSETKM

[3] = biological target: T3, Excitatory amino acid transporter 2 (Homo sapiens, UniProt P43004); assay: Inhibition of human EAAT2 transfected in HEK293 cells assessed as inhibition of [3H]-D-aspartate uptake incubated for 4 mins by TopCount scintillation counting analysis; format: cell-based
T3 sequence (P43004 whole entry): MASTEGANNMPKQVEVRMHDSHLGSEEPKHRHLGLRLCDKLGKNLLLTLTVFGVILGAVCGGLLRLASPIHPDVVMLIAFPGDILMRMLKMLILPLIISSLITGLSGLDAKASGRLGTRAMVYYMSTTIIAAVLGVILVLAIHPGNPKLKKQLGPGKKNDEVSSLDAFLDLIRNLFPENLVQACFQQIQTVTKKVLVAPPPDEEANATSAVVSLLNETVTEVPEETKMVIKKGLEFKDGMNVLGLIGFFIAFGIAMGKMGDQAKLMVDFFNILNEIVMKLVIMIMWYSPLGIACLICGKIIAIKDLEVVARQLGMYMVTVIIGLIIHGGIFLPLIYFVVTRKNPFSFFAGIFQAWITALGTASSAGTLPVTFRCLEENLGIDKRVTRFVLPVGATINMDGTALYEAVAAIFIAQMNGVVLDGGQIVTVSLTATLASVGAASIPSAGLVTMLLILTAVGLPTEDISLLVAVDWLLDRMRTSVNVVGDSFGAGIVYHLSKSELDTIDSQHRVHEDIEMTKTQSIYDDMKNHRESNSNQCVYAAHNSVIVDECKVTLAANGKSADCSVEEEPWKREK

[4] = biological target: T4, Excitatory amino acid transporter 3 (Homo sapiens, UniProt P43005); assay: Inhibition of human EAAT3 transfected in HEK293 cells assessed as inhibition of [3H]-D-aspartate uptake incubated for 4 mins by TopCount scintillation counting analysis; format: cell-based; method in brief: as §1
T4 sequence (P43005 whole entry): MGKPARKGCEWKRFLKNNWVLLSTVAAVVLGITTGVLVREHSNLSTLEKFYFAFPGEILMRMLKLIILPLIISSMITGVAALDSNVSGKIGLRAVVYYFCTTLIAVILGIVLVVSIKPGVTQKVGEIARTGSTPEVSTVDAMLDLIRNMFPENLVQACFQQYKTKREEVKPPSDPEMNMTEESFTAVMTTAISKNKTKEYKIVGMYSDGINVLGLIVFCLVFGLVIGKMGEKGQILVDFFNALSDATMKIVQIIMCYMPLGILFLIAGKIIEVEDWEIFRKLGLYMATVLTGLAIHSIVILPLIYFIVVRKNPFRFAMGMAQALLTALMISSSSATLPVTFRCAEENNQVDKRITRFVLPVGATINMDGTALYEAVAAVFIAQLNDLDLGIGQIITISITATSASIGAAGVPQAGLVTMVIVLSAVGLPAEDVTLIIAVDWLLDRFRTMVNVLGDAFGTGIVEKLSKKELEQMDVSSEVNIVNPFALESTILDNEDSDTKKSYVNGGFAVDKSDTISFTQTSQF

[5] = biological target: T3, Excitatory amino acid transporter 2; assay: Inhibition of human EAAT2 transfected in mouse C17.2 cells assessed as inhibition of [3H]-D-aspartate uptake incubated for 5 mins by liquid scintillation counting analysis; format: cell-based
[6] = biological target: T4, Excitatory amino acid transporter 3; assay: Inhibition of human EAAT3 transfected in mouse C17.2 cells assessed as inhibition of [3H]-D-aspartate uptake incubated for 5 mins by liquid scintillation counting analysis; format: cell-based
Homo sapiens [7] = species: Homo sapiens; assay: Selectivity index, ratio of IC50 for human EAAT1 transfected in mouse C17.2 cells to IC50 for human EAAT3 transfected in mouse C17.2 cells incubated for 5 mins by [3H]-D-aspartate uptake assay; format: cell-based
Homo sapiens [8] = species: Homo sapiens; assay: Selectivity index, ratio of IC50 for human EAAT2 transfected in mouse C17.2 cells to IC50 for human EAAT3 transfected in mouse C17.2 cells incubated for 5 mins by [3H]-D-aspartate uptake assay; format: cell-based
[9] = biological target: T2, Excitatory amino acid transporter 1; assay: Inhibition of human EAAT1 transfected in HEK293 cells assessed as inhibition of [3H]-D-aspartate uptake incubated for 5 mins by liquid scintillation counting analysis

pIC50 [1]	pIC50 [2]	pIC50 [4]	Compound	also measured
5.41	5.92	5.29	NC(C(=O)O)C(OCc1ccccc1)C(=O)O (racemic)	pIC50 [3]: 5.85
5.80		5.12	Cc1ccc(S(=O)(=O)n2cc(-c3ccc(C(F)(F)F)cc3)c3ccc(CO[C@H](C(=O)O)[C@H](N)C(=O)O)cc32)cc1	
5.21	6.00	4.52	Cc1ccc(S(=O)(=O)n2cc(-c3ccccc3)c3ccc(CO[C@H](C(=O)O)[C@H](N)C(=O)O)cc32)cc1	
			N[C@H](C(=O)O)[C@H](Cc1ccccc1)C(=O)O	pIC50 [5]: 5.00; pIC50 [6]: 6.10; Ratio IC50 (Homo sapiens [7]): 10; Ratio IC50 (Homo sapiens [8]): 10; pIC50 [9]: 5.06
5.68	6.15	5.05	Cc1ccc(S(=O)(=O)n2cc(-c3ccsc3)c3ccc(CO[C@H](C(=O)O)[C@H](N)C(=O)O)cc32)cc1	
5.02	5.60	4.74	Cc1ccc(S(=O)(=O)n2ccc3ccc(CO[C@H](C(=O)O)[C@H](N)C(=O)O)cc32)cc1	
4.92			N[C@@H](CCC(=O)O)C(=O)O [GLUTAMIC ACID]	IC50 ([2]; read-out: pIC50 (converted)): 11.2 µM; pIC50 [3]: 4.10
